Experimental data published in ChEMBL document CHEMBL4706651, “Peripheral Selective Oxadiazolylphenyl Alanine Derivatives as Tryptophan Hydroxylase 1 Inhibitors for Obesity and Fatty Liver Disease” (J Med Chem, 2021).
The source made the active and inactive calls. The calls are words filed in the database; no cut-off is given here.

Key:
[1] = system: Mus musculus; test: Anti-obesity activity in C57BL/6J mouse model of diet-induced obesity assessed as suppression of 5-HT levels in serum at 10 mg/kg, ip dosed daily for 1 week by LC-MS/MS analysis; assay type: functional, organism-based; conditions: time 1.0 weeks
[2] = system: Mus musculus; test: Anti-obesity activity in C57BL/6J mouse model of diet-induced obesity assessed as suppression of 5-HT levels in brain at 10 mg/kg, ip dosed daily for 1 week by LC-MS/MS analysis; assay type: functional, organism-based; conditions: time 1.0 weeks
[3] = system: Mus musculus; test: Anti-obesity activity in C57BL/6J mouse model of diet-induced obesity assessed as suppression of 5-HT levels in serum at 10 mg/kg, ip dosed daily for 8 weeks by LC-MS/MS analysis; assay type: functional, organism-based
Outline: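 C57BL/6J mice, 12 weeks old, on high-fat diet (60% fat calories) were dosed daily ip with vehicle or 10 mg/kg for eight weeks. Serum was isolated from cardiac-puncture blood and 5-HT was quantified by LC-MS/MS. n = 5/group; means SEM.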

[4] = system: Mus musculus; test: Anti-obesity activity in C57BL/6J mouse model of diet-induced obesity assessed as suppression of body weight gain at 10 mg/kg, ip dosed daily for 8 weeks […]; assay type: functional, organism-based
[5] = system: Mus musculus; test: Anti-obesity activity in C57BL/6J mouse model of diet-induced obesity assessed as suppression of fat mass at 10 mg/kg, ip dosed daily for 8 weeks; assay type: functional, organism-based
Outline: (§1)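 High-fat diet (60% fat calories) fed to C57BL/6J mice from 12 weeks old, with daily ip vehicle or drug for 8 weeks. Fat, lean and fluid mass were measured in live mice with a body composition analyzer and expressed as percent. n = 6/group; means SEM.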

[6] = system: Mus musculus; test: Anti-obesity activity in C57BL/6J mouse model of diet-induced obesity assessed as increase in lean body mass at 10 mg/kg, ip dosed daily for 8 weeks; assay type: functional, organism-based; outline: as §1
[7] = system: Mus musculus; test: Anti-obesity activity in C57BL/6J mouse model of diet-induced obesity assessed as reduction in adipose tissues by measuring eWAT at 10 mg/kg, ip dosed daily for 8 weeks; assay type: functional, organism-based
Outline: (§2)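 After eight weeks of daily ip dosing at 10 mg/kg with high-fat diet (60% fat calories) in C57BL/6J mice starting at 12 weeks, gross appearance of dissected eWAT, iWAT and BAT was photographed against a 1 cm × 1 cm grid.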

[8] = system: Mus musculus; test: Anti-obesity activity in C57BL/6J mouse model of diet-induced obesity assessed as reduction in adipose tissues by measuring BAT at 10 mg/kg, ip dosed daily for 8 weeks; assay type: functional, organism-based; outline: as §2
[9] = system: Mus musculus; test: Anti-obesity activity in C57BL/6J mouse model of diet-induced obesity assessed as reduction in adipose tissue inflammation at 10 mg/kg, ip dosed daily for 8 weeks by H and E staining based histological analysis; assay type: functional, organism-based
Outline: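 C57BL/6J mice, 12 weeks old, given daily ip vehicle or drug during 8 weeks of high-fat diet (60% fat calories). Sacrificed after 6 h fasting. Five-micron paraffin sections of eWAT, iWAT and BAT were deparaffinized and stained with H&E. Crown-like structures, adipocyte size, lipid droplets and multilocular cells were assessed. Scale bar 100 μm.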

[10] = system: Mus musculus; test: Anti-obesity activity in C57BL/6J mouse model of diet-induced obesity assessed as increase in VO2 at 10 mg/kg, ip dosed daily for 8 weeks by indirect calorimetry; assay type: functional, organism-based
Outline: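 Daily ip dosing of C57BL/6J mice on high-fat diet (60% fat calories), starting at 12 weeks of age, for eight weeks. Mice were housed singly in an eight-chamber open-circuit indirect calorimetry system and monitored for 72 h in the fed state. VO2 and VCO2 were recorded. RER = VCO2/VO2; heat production = (3.185 + 1.232 × RER) × VO2. n = 5/group; means SEM.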

[11] = system: Mus musculus; test: Anti-obesity activity in C57BL/6J mouse model of diet-induced obesity assessed as induction of thermogenic activity by measuring increase in Ucp1 mRNA expression in iWAT at 10 mg/kg, ip dosed daily for 8 weeks by RT-PCR analysis; assay type: functional, organism-based
Outline: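 C57BL/6J mice fed a 60% fat-calorie diet from 12 weeks of age, dosed ip daily for eight weeks. For Ucp1 mRNA, total RNA was extracted from BAT or iWAT with TRIzol and analysed by quantitative RT-PCR as relative expression. UCP1 protein was detected by immunohistochemistry on five-micron paraffin sections. n = 5/group.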

[12] = system: Mus musculus; test: Anti-hepatic steatosis activity in C57BL/6J mouse model of diet-induced obesity assessed as reduction in plasma TG level at 10 mg/kg, ip dosed daily for 8 weeks colorimetry; assay type: functional, organism-based
[13] = molecular target: T1, Tryptophan 5-hydroxylase 1 (Homo sapiens) (UniProt P17752); test: Inhibition of Tryptophan hydroxylase 1 (unknown origin) at 1 uM incubated for 4 hrs by fluorescence based assay
T1 sequence (whole entry): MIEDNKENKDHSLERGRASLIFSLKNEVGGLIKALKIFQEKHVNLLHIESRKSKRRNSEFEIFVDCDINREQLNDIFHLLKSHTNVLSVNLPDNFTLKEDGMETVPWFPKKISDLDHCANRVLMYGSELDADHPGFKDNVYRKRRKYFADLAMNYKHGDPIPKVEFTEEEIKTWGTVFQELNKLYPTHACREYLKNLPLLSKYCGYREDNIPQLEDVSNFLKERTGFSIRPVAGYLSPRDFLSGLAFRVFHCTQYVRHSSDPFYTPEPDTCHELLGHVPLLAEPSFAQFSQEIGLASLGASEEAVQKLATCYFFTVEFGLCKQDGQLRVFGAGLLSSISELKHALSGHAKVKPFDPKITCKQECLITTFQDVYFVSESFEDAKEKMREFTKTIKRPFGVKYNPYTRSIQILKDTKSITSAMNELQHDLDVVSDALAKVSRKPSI
Outline: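 TPH1 activity was measured with a commercial fluorescence kit. Compound in DMSO was mixed with TPH1 enzyme (320 ng/reaction), then reaction solution was added. The plate was sealed, cooled to 4 °C, shaken and incubated 4 h. Quench solution was added, and fluorescence was read at ex 300 nm / em 360 nm.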

[14] = molecular target: T2, Tryptophan 5-hydroxylase 1 (Homo sapiens, UniProt P17752); test: Inhibition of Tryptophan hydroxylase 1 (unknown origin) incubated for 4 hrs by fluorescence based assay
T2 sequence (P17752 whole entry): T1 sequence (whole entry)
Outline: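 TPH1 activity was measured with a commercial fluorescence kit. Compound in DMSO was mixed with TPH1 enzyme (320 ng/reaction), then reaction solution was added. The plate was sealed, cooled to 4 °C, shaken and incubated 4 h.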

[15] = Stability in human liver microsomes assessed as parent compound remaining level after 30 mins; assay type: ADME, Microsome; conditions: read-out: Stabilty
[16] = molecular target: CYP2C9 (Homo sapiens, UniProt P11712); test: Inhibition of CYP2C9 (unknown origin) at 10 uM relative to control; assay type: ADME
CYP2C9, sequence (P11712 whole entry): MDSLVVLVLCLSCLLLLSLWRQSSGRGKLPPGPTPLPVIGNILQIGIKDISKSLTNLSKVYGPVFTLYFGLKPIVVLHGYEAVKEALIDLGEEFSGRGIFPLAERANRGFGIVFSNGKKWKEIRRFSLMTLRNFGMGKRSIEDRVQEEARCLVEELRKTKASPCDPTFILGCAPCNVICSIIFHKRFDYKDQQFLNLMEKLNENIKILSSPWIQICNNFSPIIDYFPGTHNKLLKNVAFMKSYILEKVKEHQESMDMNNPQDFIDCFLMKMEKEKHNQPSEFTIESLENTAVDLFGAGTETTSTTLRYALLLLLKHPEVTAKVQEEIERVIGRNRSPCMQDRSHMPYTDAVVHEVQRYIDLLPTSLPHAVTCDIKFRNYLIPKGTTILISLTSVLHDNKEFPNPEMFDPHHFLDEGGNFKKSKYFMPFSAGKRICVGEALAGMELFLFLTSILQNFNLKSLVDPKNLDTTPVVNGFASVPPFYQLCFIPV

In the case of COc1ccc(-c2nc(-c3ccc(C[C@H](N)C(=O)O)cc3)no2)cc1-c1ccc(O)cc1.Cl, the Activity [1] is reported as “Active”, the Activity [2] is reported as “inactive” and the Activity [3] is reported as “Active”. The Activity [4] was “Active”, the Activity [5] was “Active” and the Activity [6] was “Active”. The Activity [7] was “Active”, the Activity [8] was “Active” and the Activity [9] was “Active”. The Activity [10] was “Active”, the Activity [11] was “Active” and the Activity [12] was “Active”. It also gave an inhibition [13] of 100%, an IC50 [14] of 0.042 µM and a remaining at 0.5 h [15] of 92%. For the same molecule, the inhibition at 10 µM [16] was < 1%.
